Experimental data reported in PubChem BioAssay.
Inconclusive results are not listed.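 Rule for the calls, unless noted: active = viability increase at or above a cutoff of the median across tested compounds plus 3 SD (cut at about 8.5% in these data, passing the limit was not always enough); inconclusive = some gains above the cutoff, reason not given; inactive = the rest.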

Tests used:
[1] = S. cerevisiae growth inhibition in permissive medium (OD615), pilot counter-assay for S. cerevisiae lifespan shortening project, permissive growth control (AID 705;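 active = growth inhibition above 25% in both replicates, a cutoff set 3 SD above the mean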); settings: OD615, 24 h, at 10 µM, active compounds read high
Summary of the method: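 System – S. cerevisiae with engineered DeaD lifespan system · Buffer or medium – SC raffinose/galactose permissive medium · Schedule – cells pre-grown 4 h, then 24 h compound exposure, 30 °C humidified · Technique – culture turbidity as optical density at 615 nm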

[2] = S. cerevisiae growth inhibition in restrictive medium, OD615, pilot screen, restrictive growth control, yeast lifespan reduction project (AID 706;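 active = growth inhibition above a set limit, 3 SD over mean compound inhibition, in both replicates, cut at about 43% in these data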;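 note: modified DeaD lifespan yeast strain shifted to restrictive glucose medium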); settings: OD615, 48 h, at 10 µM, active compounds read high
Summary of the method: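 Material: engineered S. cerevisiae DeaD strain / Medium: glucose-based CSMM-D restrictive medium / Compound: single dose of 10 µM compound final, 0.25% DMSO / Timing: 4 h pre-incubation, 48 h exposure at 30 °C / Technique: OD615 absorbance reading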

[3] = doxorubicin toxicity protection in MRP-1 cells – H69AR cells, CellTiter-Glo, duplicate, MRP-1 activator project, pilot screen (AID 807); settings: H69AR viability with doxorubicin, CellTiter-Glo luminescence; at 10 µM; active compounds read high;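 note: compound pretreatment 18-22 h then 72 h combined with doxorubicin; 0% = doxorubicin alone and 100% = vehicle without doxorubicin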
[4] = viability of HCT116 without oncogenic beta-catenin – human colon tumor cells, pilot screen (AID 823;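 active = cell viability at or below a set limit in both duplicate runs, the limit being the all-compound median minus 4 SD, cut at about 23% in these data, passing the limit was not always enough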;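 note: 0% = wells killed by 20 µM Hyamine and 100% = untreated DMSO cell wells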); settings: HCT116 beta-catenin knockout viability, CellTiter-Glo, 60 h; at 10 µM; active compounds read low
[5] = viability of PTEN-null HCT116 cells – cell-based, HCT116 clonal line, CellTiter-Glo, pilot screen (AID 824;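 active = viability at or below 27.92% in each of two runs, the all-compound median minus 4 SD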;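 note: 0% = 20 µM Hyamine control and 100% = vehicle cell control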); settings: HCT116 PTEN-deleted viability, 60 h, at 10 µM, active compounds read low
[6] = RAM pathway blockade in budding yeast – dse1pr::URA3 reporter, 5-FOA selection, pilot screen (AID 869;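 active = inhibition over a set limit, the all-compound mean plus 3 SD, in both replicate runs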;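 note: 0% = DMSO wells with no growth and 100% = 10 µM 1-NA-PP1 with full growth; RAM network block rescues cells from 5-FOA so hits raise OD615 growth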); settings: S. cerevisiae dse1pr::URA3 5-FOA growth, OD615, 2 d; at 10 µM; active compounds read high; strain carries analog-sensitive mutant Cbk1 kinase
[7] = RAM signaling pathway blockade in yeast – S. cerevisiae, Pdr1DBD-CYC8 efflux-inhibited sensitized strain, primary screen (AID 1298;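 active = RAM network inhibition above 8.4% in each of two replicates, 3 SD over the compound average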;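 note: 0% = DMSO untreated cells without growth and 100% = 10 µM 1-NA-PP1 full growth; higher means more yeast growth rescued from 5-FOA killing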); settings: S. cerevisiae cbk1-as DSE1-URA3 strain, 5-FOA growth OD615, 2 d; at 50 µM; active compounds read high

CSc1ccc(C2NC(=O)c3c(sc4c3CCN(C)C4)N2)cc1 (centres undefined)
inactive: growth inhibition [1] -13.2% | growth inhibition [2] -0.305% | viability increase [3] -2.7% | viability [4] 78.2% | viability [5] 92.5% | inhibition [6] -0.285% | RAM network inhibition [7] 4.99%

CSCCC(NC(=O)c1c(C)oc2c1CCCC2)C(=O)O (centres undefined)
inactive: growth inhibition [1] -2.84% | growth inhibition [2] -12.1% | viability increase [3] -0.78% | viability [4] 98.5% | viability [5] 95.9% | inhibition [6] 1.46% | RAM network inhibition [7] 0.21%

CC/C(=C\C(=O)c1ccncc1)Nc1ccc(O)cc1
inactive: growth inhibition [1] -4.59% | growth inhibition [2] 8.96% | viability increase [3] -3.41% | viability [4] 92.8% | viability [5] 83.7% | inhibition [6] 1.58% | RAM network inhibition [7] 2.31%

COc1ccc(-c2cn3c(C)c(C(=O)N4CCN(c5ccc(F)cc5)CC4)sc3n2)cc1
inactive: growth inhibition [1] -0.17% | growth inhibition [2] -2.07% | viability increase [3] 0.81% | viability [4] 101% | viability [5] 103% | RAM network inhibition [7] 5.28%

O=C(Cc1cc(=O)[nH]c(=O)[nH]1)NCC1CCCO1 (centres undefined)
inactive: growth inhibition [1] 7.33% | growth inhibition [2] -1.15% | viability increase [3] 0.94% | viability [4] 106% | viability [5] 104% | inhibition [6] 0.945% | RAM network inhibition [7] 2.29%

CCCCCCn1c(SCCOC)nc2c1c(=O)[nH]c(=O)n2C
inactive: growth inhibition [1] -2.79% | growth inhibition [2] -3.65% | viability increase [3] -0.71% | viability [4] 90.2% | viability [5] 85% | inhibition [6] 1.88% | RAM network inhibition [7] 9.09%

CCOC(=O)c1ccc(N2C(=O)C3CC=C(C)CC3C2=O)cc1 (centres undefined)
inactive: growth inhibition [1] -9.14% | growth inhibition [2] -14.8% | viability increase [3] -0.33% | viability [4] 97.1% | viability [5] 91.8% | inhibition [6] 1.07% | RAM network inhibition [7] 1.75%

CCC(C)(C(=O)NC1CCCC1)N(CC1CCCO1)C(=O)CNC(=O)c1ccccc1 (centres undefined)
inactive: growth inhibition [1] -6.16% | growth inhibition [2] -12.3% | viability increase [3] -2.92% | viability [4] 98.2% | viability [5] 93% | RAM network inhibition [7] 1.24%
